# Measurements taken from paper PMC9524580 (Neuropharmacology, 2022).
# Entries after “also recorded” stand apart in the source; their conditions may differ.
# Columns and labels:
# [1] = inferred from use as biomarker of coffee consumption; ref Bresciani et al., 2020; cited from earlier work
# [2] = target: high sensitivity (HS) α4(2)β2(3) nAChR (Homo sapiens, UniProt P17787+P43681); type: cell-based; conditions: for Effect on ACh-evoked peak-current responses of HS α4β2 receptors: 100 μM compound co-applied with control ACh (10 μM)
# [3] = target: α3β4 nAChR (Homo sapiens, UniProt P30926+P32297); type: cell-based; conditions: 100 μM n-MP co-applied with 100 μM ACh; alpha:beta RNA 5:1 or 1:5 (either set)
# How it was run: (§1)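 Xenopus oocytes were injected with human α3 plus β2 or β4 subunit RNA at alpha:beta ratios of 1:5 or 5:1. Two-electrode voltage clamp at −60 mV, 24 °C, with Ringer's (pH 7.2, 1 μM atropine) at 4 ml/min.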
# [4] = target: human α7 nAChR (Homo sapiens, UniProt P36544); assay: Two-electrode voltage clamp of Xenopus oocytes expressing α7 nAChR; type: cell-based; conditions: for α7 net-charge response to compound co-applied with PNU-120596: 100 μM compound + 10 μM PNU-120596, compared to PNU-120596 alone or ACh control
# How it was run: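 Human α7 clone co-injected with human RIC3 in Xenopus oocytes. Oocytes were clamped at −60 mV at 24 °C and perfused at 2 ml/min with Ringer's (115 mM NaCl, 2.5 mM KCl, 1.8 mM CaCl2, 10 mM HEPES, 1 μM atropine, pH 7.2). […] Compound was 100 μM, alone or with 10 μM PAM; n = 6–8 oocytes; ANOVA.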
# [5] = target: α4(2)β2(2)α5 nAChR (Homo sapiens, UniProt P17787+P30532+P43681); assay: Two-electrode voltage clamp of Xenopus oocytes expressing α4β2α5 nAChR; type: cell-based; conditions: 100 μM n-MP co-applied with 10 μM ACh
# How it was run: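 Human α4(2)β2(2)α5 receptors expressed in Xenopus laevis oocytes. Voltage-clamped at −60 mV and room temperature (24 °C), perfused at 4 ml/min with atropine-containing Ringer's, pH 7.2. […] At least five oocytes; mean ± S.D.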
# [6] = target: low sensitivity (LS) α4(3)β2(2) nAChR (Homo sapiens, UniProt P17787+P43681); assay: Two-electrode voltage clamp of Xenopus oocytes expressing LS α4β2 nAChR; type: cell-based; conditions: for Effect on ACh-evoked peak-current responses of LS α4β2 receptors: 100 μM compound co-applied with control ACh (100 μM)
# [7] = target: β3α4β2α6β2 nAChR (Homo sapiens, UniProt P17787+P43681+Q05901+Q15825); type: cell-based; conditions: 100 μM n-MP co-applied with 30 μM ACh
# How it was run: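 Oocytes from female Xenopus laevis expressed human β3α4β2α6β2 from a linked-subunit concatamer. Two-electrode voltage clamp at −60 mV and 24 °C. Bath perfusion at 4 ml/min with Ringer's (115 mM NaCl, 2.5 mM KCl, 1.8 mM CaCl2, 10 mM HEPES, 1 μM atropine, pH 7.2). […] Responses were relative to the mean of the two controls; n = 6, mean ± S.D.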
# [8] = target: α3β2 nAChR (Homo sapiens, UniProt P17787+P32297); type: cell-based; conditions: 100 μM n-MP co-applied with 100 μM ACh
# How it was run: as §1
# Chain of low sensitivity (LS) α4(3)β2(2) nAChR (P17787 26-502): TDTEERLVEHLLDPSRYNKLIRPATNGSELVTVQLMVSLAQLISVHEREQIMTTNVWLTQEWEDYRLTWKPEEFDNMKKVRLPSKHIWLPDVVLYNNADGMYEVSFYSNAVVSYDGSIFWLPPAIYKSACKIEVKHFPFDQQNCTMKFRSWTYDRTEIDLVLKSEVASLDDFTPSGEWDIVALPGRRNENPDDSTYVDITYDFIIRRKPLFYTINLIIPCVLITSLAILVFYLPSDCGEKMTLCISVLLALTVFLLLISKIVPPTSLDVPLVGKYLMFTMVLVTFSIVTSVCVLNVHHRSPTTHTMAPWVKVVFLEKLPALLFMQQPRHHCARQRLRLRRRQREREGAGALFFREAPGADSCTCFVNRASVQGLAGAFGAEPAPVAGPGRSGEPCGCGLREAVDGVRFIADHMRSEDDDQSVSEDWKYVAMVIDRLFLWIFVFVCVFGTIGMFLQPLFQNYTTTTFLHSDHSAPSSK
# Chain of low sensitivity (LS) α4(3)β2(2) nAChR (P43681 29-627 limits assumed): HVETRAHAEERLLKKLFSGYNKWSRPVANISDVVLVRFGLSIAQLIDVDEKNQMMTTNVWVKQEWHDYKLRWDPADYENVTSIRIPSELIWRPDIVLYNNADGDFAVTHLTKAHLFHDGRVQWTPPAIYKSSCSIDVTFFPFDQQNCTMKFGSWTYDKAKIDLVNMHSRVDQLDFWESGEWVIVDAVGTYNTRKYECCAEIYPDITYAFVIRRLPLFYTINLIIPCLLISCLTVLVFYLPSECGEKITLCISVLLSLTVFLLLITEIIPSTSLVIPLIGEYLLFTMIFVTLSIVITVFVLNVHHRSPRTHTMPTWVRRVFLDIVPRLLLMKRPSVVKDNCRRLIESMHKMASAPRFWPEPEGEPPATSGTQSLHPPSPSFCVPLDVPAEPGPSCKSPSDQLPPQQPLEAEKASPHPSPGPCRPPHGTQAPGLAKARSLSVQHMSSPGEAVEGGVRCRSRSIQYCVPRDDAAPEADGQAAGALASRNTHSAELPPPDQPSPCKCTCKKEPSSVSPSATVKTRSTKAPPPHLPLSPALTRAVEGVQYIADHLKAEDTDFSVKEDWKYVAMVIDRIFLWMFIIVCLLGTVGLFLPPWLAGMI
# Chain of low sensitivity (LS) α4(3)β2(2) nAChR (P43681 29-627 limits assumed): as above
# Chain of high sensitivity (HS) α4(2)β2(3) nAChR (P17787 26-502): as the sequence (P17787 26-502) above
# Chain of high sensitivity (HS) α4(2)β2(3) nAChR (P43681 29-627 limits assumed): as the sequence (P43681 29-627 limits assumed) above
# Chain of high sensitivity (HS) α4(2)β2(3) nAChR (P17787 26-502): as the sequence (P17787 26-502) above
# Chain of human α7 nAChR (P36544 23-502): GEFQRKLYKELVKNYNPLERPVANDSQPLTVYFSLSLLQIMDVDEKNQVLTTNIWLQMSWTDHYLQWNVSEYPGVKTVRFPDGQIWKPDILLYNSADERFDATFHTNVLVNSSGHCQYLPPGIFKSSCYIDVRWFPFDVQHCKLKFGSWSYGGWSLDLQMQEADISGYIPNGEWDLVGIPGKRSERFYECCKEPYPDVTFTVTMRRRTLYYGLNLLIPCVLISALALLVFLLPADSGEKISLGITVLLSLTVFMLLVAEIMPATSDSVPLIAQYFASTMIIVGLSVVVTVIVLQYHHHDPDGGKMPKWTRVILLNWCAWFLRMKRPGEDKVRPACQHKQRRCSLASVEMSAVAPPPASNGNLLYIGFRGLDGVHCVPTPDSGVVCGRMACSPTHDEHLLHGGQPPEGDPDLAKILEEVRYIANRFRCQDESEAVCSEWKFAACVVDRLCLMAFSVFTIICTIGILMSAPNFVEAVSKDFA
# Chain of α3β2 nAChR (P32297 32-505): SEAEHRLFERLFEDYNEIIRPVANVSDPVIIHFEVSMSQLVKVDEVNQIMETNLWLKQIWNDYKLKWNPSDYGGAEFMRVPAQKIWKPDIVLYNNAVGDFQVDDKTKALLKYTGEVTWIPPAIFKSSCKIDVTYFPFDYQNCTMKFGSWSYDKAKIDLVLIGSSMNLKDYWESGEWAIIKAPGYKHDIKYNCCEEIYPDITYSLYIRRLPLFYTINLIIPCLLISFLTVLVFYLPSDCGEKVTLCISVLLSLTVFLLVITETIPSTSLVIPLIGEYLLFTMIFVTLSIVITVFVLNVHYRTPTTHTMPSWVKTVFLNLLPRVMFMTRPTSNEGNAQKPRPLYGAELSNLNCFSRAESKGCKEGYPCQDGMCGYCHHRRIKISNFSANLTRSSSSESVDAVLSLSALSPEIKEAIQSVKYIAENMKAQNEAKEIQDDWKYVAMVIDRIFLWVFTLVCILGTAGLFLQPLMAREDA
# Chain of α3β2 nAChR (P17787 26-502): as the sequence (P17787 26-502) above
# Chain of α4(2)β2(2)α5 nAChR (P17787 26-502): as above
# Chain of α4(2)β2(2)α5 nAChR (P43681 29-627 limits assumed): as the sequence (P43681 29-627 limits assumed) above
# Chain of α4(2)β2(2)α5 nAChR (P30532 23-468): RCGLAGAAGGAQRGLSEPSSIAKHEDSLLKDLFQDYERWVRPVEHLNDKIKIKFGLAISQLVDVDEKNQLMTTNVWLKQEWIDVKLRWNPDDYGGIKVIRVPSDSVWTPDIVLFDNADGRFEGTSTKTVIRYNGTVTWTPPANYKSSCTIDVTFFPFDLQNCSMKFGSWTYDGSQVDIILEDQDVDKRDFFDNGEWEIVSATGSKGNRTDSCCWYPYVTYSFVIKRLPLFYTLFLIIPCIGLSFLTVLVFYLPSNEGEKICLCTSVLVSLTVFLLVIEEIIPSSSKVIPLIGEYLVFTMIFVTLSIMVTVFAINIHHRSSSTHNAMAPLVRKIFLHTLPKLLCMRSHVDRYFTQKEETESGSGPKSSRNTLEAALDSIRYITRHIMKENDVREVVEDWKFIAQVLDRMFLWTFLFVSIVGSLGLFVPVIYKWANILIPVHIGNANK
# Chain of β3α4β2α6β2 nAChR (Q05901 25-458 limits assumed): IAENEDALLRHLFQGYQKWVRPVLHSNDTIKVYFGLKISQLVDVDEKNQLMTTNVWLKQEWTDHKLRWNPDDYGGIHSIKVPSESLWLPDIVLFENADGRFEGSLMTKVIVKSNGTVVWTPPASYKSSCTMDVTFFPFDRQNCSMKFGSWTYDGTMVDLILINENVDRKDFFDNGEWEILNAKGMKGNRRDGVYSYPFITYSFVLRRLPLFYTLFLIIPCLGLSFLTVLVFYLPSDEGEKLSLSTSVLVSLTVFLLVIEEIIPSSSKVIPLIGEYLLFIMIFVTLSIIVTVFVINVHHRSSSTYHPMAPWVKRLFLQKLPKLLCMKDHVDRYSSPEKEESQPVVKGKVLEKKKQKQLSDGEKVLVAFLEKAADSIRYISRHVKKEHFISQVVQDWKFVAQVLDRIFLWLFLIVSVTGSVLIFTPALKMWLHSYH
# Chain of β3α4β2α6β2 nAChR (P43681 29-627 limits assumed): as the sequence (P43681 29-627 limits assumed) above
# Chain of β3α4β2α6β2 nAChR (P17787 26-502): as the sequence (P17787 26-502) above
# Chain of β3α4β2α6β2 nAChR (Q15825 26-494): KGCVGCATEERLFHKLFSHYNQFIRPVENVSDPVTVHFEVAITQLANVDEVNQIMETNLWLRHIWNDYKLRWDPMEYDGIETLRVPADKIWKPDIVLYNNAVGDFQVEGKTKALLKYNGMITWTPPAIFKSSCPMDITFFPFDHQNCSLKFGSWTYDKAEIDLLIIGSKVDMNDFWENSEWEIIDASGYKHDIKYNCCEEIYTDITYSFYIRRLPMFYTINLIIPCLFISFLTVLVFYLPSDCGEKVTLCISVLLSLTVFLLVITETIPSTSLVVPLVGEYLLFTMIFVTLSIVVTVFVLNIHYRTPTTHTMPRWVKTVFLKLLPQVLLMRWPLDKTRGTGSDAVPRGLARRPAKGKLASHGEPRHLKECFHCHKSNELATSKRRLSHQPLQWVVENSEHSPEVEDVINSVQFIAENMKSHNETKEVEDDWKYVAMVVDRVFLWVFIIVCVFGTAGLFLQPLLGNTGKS
# Chain of β3α4β2α6β2 nAChR (P17787 26-502): as the sequence (P17787 26-502) above
# Chain of α3β4 nAChR (P32297 32-505): as the sequence (P32297 32-505) above
# Chain of α3β4 nAChR (P30926 22-498): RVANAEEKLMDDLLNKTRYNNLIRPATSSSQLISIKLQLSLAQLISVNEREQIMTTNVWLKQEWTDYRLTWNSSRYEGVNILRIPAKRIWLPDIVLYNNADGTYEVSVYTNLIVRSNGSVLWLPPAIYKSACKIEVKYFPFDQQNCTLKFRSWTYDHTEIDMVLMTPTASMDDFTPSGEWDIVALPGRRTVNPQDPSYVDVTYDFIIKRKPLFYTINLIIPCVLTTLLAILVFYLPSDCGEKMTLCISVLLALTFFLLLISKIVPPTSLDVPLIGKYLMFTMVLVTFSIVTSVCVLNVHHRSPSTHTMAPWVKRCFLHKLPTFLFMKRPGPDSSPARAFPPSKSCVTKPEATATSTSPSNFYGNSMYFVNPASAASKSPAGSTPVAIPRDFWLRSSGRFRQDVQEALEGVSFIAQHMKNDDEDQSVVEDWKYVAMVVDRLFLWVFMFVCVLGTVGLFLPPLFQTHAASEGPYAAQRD
smiles,measurement,setting,value
"C[n+]1ccccc1 [n-MP, 1-methylpyridinium]",Bioavailability,[1],good bioavailability
same,Effect on ACh-evoked peak-current responses of HS α4β2 receptors,[2],decreasing the responses of HS receptors; also recorded: decreasing those of HS receptors
same,Mode of action on HS α4β2 ACh-evoked responses,"[2]; 100 μM n-MP, ACh competition experiment",competitive antagonist
same,Effect of bath-applied n-MP on HS α4β2 ACh responses,"[2]; varying bath concentrations, periodic 10 μM ACh applications","concentration-dependent, and only partially reversible, inhibition"
same,Effect on ACh responses of α3β4 receptors,[3],no effect
same,α7 net-charge response to compound co-applied with PNU-120596,[4],PAM-dependent responses
same,Effect on ACh responses of α4β2α5 receptors,[5],antagonist
same,Effect on ACh-evoked peak-current responses of LS α4β2 receptors,[6],increasing the responses of LS receptors
same,Mode of action on LS α4β2 receptors,"[6]; 100 μM n-MP, 10 to 100 μM ACh",working as a PAM at those intermediate concentrations
same,LS α4β2 ACh responses after n-MP washout,[6]; 300 μM n-MP bath application,significant increases
same,"Imax of ACh, From Figure 7","[6]; LS, ACh co-applied with 100 μM n-MP, relative to 100 μM ACh control",1.824 ± 0.062
same,Effect of bath-applied n-MP on LS α4β2 ACh responses,"[6]; varying bath concentrations, periodic 100 μM ACh applications",small concentration-dependent increase
same,Effect on ACh responses of α6-containing receptors,[7],no significant effect
same,Effect on ACh responses of α3β2 receptors with high levels of β2,[8]; alpha:beta RNA 1:5,no effect
same,Effect on ACh responses of α3β2 receptors with high levels of α3,[8]; alpha:beta RNA 5:1,significant potentiation
"CC(=O)OCC[N+](C)(C)C [ACh, Acetylcholine chloride, reference compound]","Imax, From replicates, Averages ± S.D.",[2],1.535 ± 0.080
same,"Imax, From Figure 7",[6],2.327 ± 0.395
same,"Imax, From replicates, Averages ± S.D.",[6],2.290 ± 0.714
"Cn1c(=O)c2c(ncn2C)n(C)c1=O [caffeine, reference compound]",Effect on ACh-evoked peak-current responses of HS α4β2 receptors,[2],lacks significant nAChR activity
same,α7 net-charge response to compound co-applied with PNU-120596,[4],lacks significant nAChR activity
same,Effect on ACh-evoked peak-current responses of LS α4β2 receptors,[6],lacks significant nAChR activity
"C[N+]1(C)CCCCC1 [dMP, 1,1-dimethylpiperidium]",Effect on ACh-evoked peak-current responses of HS α4β2 receptors,[2],decreasing the responses of HS receptors; also recorded: strongly inhibited
same,α7 net-charge response to compound co-applied with PNU-120596,[4],large responses
same,α7 response to compound applied alone,"[4]; 100 μM compound, compared to 60 μM ACh control",comparable to those stimulated by the control application of 60 μM ACh
same,Effect on ACh-evoked peak-current responses of LS α4β2 receptors,[6],increasing the responses of LS receptors
C[N+](C)(C)CCO [choline],EC50,[4],~200 µM
same,Net charge Imax with PNU-120596 co-application versus applied alone,[4]; 10 μM PNU-120596,roughly 100 fold
same,α7 net-charge response to compound co-applied with PNU-120596,[4],greater than the initial ACh controls
